Experimental data taken from ChEMBL document CHEMBL1129247, “Dihydrobenzofuran analogues of hallucinogens. 3. Models of 4-substituted (2,5-dimethoxyphenyl)alkylamine derivatives with rigidified methoxy groups” (J Med Chem, 1996).

Columns and labels:
[1] = molecular target: T1, 5-hydroxytryptamine receptor 1A (Rattus norvegicus, UniProt P19327); assay: Binding affinity towards rat hippocampal 5-hydroxytryptamine 1A receptor using [3H]8-OH-DPAT as radioligand; assay type: tissue-based, Hippocampus
T1 sequence (P19327 whole entry): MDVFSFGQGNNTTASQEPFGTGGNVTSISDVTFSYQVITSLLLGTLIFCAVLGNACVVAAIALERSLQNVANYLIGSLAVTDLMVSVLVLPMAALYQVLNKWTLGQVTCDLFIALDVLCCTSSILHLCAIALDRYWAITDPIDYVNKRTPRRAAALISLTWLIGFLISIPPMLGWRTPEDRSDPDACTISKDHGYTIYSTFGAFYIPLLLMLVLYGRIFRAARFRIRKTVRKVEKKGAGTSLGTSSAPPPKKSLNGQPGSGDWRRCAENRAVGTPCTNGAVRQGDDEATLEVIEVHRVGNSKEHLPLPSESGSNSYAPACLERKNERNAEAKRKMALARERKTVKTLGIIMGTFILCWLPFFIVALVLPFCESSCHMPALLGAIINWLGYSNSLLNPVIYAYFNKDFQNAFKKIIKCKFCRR
Outline: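 Hippocampus pooled from male Sprague–Dawley rats (175–199 g), homogenised in sucrose and frozen. Membranes washed and preincubated twice at 37 °C in Tris HCl pH 7.4 with EDTA, ascorbate and pargyline. Assay: 0.75 nM [3H]-8-OH-DPAT, 200–400 μg protein, 15 min at 37 °C, GF/C filtration. Nonspecific binding: 10 μM 5-HT. Run in triplicate; expressed as Ki.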

[2] = molecular target: 5-hydroxytryptamine receptor 2A (Rattus norvegicus, UniProt P14842); assay: Binding affinity towards rat cortical 5-hydroxytryptamine 2A receptor using [3H]ketanserin as radioligand
Rattus norvegicus [3] = species: Rattus norvegicus; assay: Effective dose for behavioral activity or hallucinogenic potential in drug discrimination studies in LSD(d-lysergic acid N,N-diethylamide) trained rats; assay type: functional; set-up: unit not given here
Outline: (§1)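 Male Sprague–Dawley rats (200–220 g) trained in a two-lever, FR50 food task to tell LSD tartrate (0.08 mg/kg ip) from saline. Test drugs were given ip in 0.9% saline 30 min before extinction sessions. The first lever reaching 50 presses was scored; no completion within 5 min counted as disruption.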

[4] = molecular target: T2, 5-hydroxytryptamine receptor 2A (Homo sapiens, UniProt P28223); assay: Agonistic activity at cloned human 5-hydroxytryptamine 2A receptor using [125I]DOI as radioligand; assay type: functional
Outline: (§2)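 AV12 hamster fibroblast membranes stably expressing the human receptor. Final buffer: 10 μM pargyline, 9.75 mM MgCl2, 0.5 mM EDTA, 0.1% Na ascorbate, 50 mM Tris HCl pH 7.4. [125I]DOI was at about 0.07–0.15 nM, with about 40 μg (2A) or 30 μg (2C) protein, for 30 min at 37 °C. Nonspecific binding: 1 μM ketanserin (2A) or 10 μM mianserin (2C). Read by filtration and gamma counting.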

[5] = molecular target: T2, 5-hydroxytryptamine receptor 2A; assay: Antagonistic activity at cloned human 5-hydroxytryptamine 2A receptor using [3H]ketanserin as radioligand; assay type: functional
Outline: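 Human 5-HT2A expressed in AV12 cell membranes. The 0.8 mL assay held 50 mM Tris HCl, 100 nM prazosin to block α1 sites, 0.4–0.5 nM [3H]ketanserin and varying competitor, final pH 7.6. Incubated 15 min at 37 °C, then filtered and washed. Mianserin 3 μM defined nonspecific binding. Read by liquid scintillation.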

[6] = molecular target: T3, 5-hydroxytryptamine receptor 2B (Homo sapiens, UniProt P41595); assay: Agonistic activity at cloned human 5-hydroxytryptamine 2B receptor using [3H]-5-HT as radioligand; assay type: functional
Outline: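 Membranes from AV12 hamster fibroblasts stably expressing human 5-HT2B, lysed hypotonically in 50 mM Tris HCl pH 7.4. Competition against about 2 nM [3H]-5-HT (free level measured) in 50 mM Tris, 3 mM CaCl2, 10 μM pargyline, 0.1% ascorbic acid, pH 7.4. Drug dilutions spanned 6 log units. About 100-150 μg protein per tube, 15 min at 37 °C, in triplicate. Nonspecific binding with 10 μM 5-HT or 1-NP. Filtration, then scintillation counting.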

[7] = molecular target: T3, 5-hydroxytryptamine receptor 2B; assay: Antagonistic activity at cloned human 5-hydroxytryptamine 2B receptor using [3H]rauwolscine as radioligand; assay type: functional
Outline: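 Human 5-HT2B membranes from stably transformed AV12 cells in Tris HCl pH 7.4. Competition against 2 nM [3H]rauwolscine (final), with 500 nM efaroxan to mask α2 sites, in 50 mM Tris HCl pH 7.4. Incubated 20 min at 37 °C, then filtered. Nonspecific binding with 10 μM 1-naphthylpiperazine.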

[8] = molecular target: T4, 5-hydroxytryptamine receptor 2C (Homo sapiens, UniProt P28335); assay: Agonistic activity at cloned human 5-hydroxytryptamine 2C receptor using [125I]DOI as radioligand; assay type: functional; outline: as §2
T4 sequence (P28335 whole entry): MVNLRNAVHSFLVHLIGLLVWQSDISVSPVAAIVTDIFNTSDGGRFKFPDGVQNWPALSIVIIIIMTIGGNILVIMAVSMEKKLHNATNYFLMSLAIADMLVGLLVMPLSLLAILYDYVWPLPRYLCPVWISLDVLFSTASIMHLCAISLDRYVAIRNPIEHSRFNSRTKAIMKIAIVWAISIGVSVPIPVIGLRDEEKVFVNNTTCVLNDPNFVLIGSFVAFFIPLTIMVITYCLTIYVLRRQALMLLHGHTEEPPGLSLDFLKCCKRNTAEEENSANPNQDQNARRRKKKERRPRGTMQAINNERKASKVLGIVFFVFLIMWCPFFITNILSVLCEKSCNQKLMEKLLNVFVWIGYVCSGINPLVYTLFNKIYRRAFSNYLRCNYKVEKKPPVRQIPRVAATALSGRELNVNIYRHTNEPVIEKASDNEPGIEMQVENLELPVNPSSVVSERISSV

[9] = molecular target: T4, 5-hydroxytryptamine receptor 2C; assay: Antagonistic activity at cloned human 5-hydroxytryptamine 2C receptor using [3H]mesulergine as radioligand; assay type: functional
Outline: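 AV12 membranes expressing human 5-HT2C. The 0.8 mL assay held 0.74–0.82 nM [3H]mesulergine, varying competitor and Tris HCl, final pH 7.6. Incubated 30 min at 37 °C, then filtered, washed and counted by liquid scintillation. Mianserin defined nonspecific binding.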

Rattus norvegicus [10] = species: Rattus norvegicus; assay: Effective dose in Drug Discrimination studies in LSD(d-lysergic acid N,N-diethylamide) trained rats. No. of animals tested 15; assay type: functional; outline: as §1

Chain of 5-hydroxytryptamine receptor 2A (Rattus norvegicus, UniProt P14842) (P14842 whole entry): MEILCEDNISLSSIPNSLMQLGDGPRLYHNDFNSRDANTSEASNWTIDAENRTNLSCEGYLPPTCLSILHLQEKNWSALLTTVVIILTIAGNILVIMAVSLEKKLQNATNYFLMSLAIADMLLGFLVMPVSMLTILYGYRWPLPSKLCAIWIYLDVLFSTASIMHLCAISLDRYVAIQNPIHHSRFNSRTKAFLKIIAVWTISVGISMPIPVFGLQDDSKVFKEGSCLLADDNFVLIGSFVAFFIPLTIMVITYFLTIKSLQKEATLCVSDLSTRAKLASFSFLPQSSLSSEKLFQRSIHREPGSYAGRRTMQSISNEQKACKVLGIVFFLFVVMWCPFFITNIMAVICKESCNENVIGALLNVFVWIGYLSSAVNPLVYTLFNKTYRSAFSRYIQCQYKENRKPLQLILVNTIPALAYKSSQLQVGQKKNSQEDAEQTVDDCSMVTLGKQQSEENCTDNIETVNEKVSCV
T2 sequence (P28223 whole entry): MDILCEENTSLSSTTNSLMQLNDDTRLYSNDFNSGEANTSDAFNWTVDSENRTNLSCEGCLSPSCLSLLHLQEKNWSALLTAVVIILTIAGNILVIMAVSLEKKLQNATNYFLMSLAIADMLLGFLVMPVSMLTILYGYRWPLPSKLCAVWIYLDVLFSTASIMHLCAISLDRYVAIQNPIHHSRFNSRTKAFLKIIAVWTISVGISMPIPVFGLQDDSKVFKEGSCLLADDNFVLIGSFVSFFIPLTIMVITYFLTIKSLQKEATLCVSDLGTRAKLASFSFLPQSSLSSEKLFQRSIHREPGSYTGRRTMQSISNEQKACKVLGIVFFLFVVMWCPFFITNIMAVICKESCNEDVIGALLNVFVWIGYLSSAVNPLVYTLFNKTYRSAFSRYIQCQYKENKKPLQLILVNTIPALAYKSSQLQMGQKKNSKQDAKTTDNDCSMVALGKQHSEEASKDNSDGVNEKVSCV
T3 sequence (P41595 whole entry): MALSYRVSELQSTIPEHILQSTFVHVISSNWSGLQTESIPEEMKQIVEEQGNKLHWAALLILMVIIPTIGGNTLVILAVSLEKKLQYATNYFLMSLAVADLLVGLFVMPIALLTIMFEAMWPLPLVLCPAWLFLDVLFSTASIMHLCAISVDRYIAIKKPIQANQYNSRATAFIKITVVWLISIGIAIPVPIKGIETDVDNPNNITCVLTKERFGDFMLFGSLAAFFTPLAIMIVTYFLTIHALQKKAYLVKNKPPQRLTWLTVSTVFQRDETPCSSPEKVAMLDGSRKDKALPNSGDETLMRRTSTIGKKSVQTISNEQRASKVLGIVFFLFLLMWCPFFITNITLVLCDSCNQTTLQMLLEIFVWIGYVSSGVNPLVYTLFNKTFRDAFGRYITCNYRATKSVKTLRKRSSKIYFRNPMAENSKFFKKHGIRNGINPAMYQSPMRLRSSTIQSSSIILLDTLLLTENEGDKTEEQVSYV

| SMILES | Ki [1] | Ki [2] | ED50 (Rattus norvegicus [3]) | other results |
| --- | --- | --- | --- | --- |
| NCCc1c2c(cc3c1OCC3)OCC2 | 5.2 nM | 2300 nM | 1430 |  |
| CC(N)Cc1c2c(c(Br)c3c1OCC3)OCC2 (stereo unspecified) | 4.3 nM | 18 nM | 61 | Ki [4]: 0.48 nM; Ki [5]: 10.7 nM; Ki [6]: 1.6 nM; Ki [7]: 1.15 nM; Ki [8]: 0.3 nM; Ki [9]: 2.28 nM |
| NCCc1c2c(c(Br)c3c1OCC3)OCC2 | 0.8 nM | 34 nM |  |  |
| Cc1c2c(c(CC(C)N)c3c1OCC3)OCC2 (stereo unspecified) |  |  | 780 |  |
| COc1cc(Br)c2c(c1CC(C)N)CCO2 (stereo unspecified) |  |  | 570 |  |
| CC(N)Cc1c2c(cc3c1OCC3)OCC2 (stereo unspecified) | 29 nM | 2010 nM | 64000 |  |
| COc1cc(CC(C)N)c(OC)cc1Br (stereo unspecified) [BROLAMFETAMINE] | 6.1 nM |  |  |  |
| CCN(CC)C(=O)[C@@H]1C=C2c3cccc4[nH]cc(c34)C[C@H]2N(C)C1 [LYSERGIDE] |  |  |  | ED50 (Rattus norvegicus [10]): 40 µmol/kg |
